High-throughput results from PubChem BioAssay.
Shown are actives, neighbours in structure and some others; about 2.3% of the full set was active somewhere.
HSP90 inh – HSP90 inhibitors, primary screen, cell lysate, luminescence; inhibition, % at 5.6 µM; Rabbit reticulocyte lysate, luciferase refolding luminescence, 3 h; hit rate 0.91% among 290,000;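 active means inhibition above the screen-wide mean plus 3 SD, computed separately per campaign, cut at about 16% in these data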;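 further: 0% = DMSO wells and 100% = 60 µM geldanamycin wells; inhibitors lower the luminescence because luciferase stays unfolded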
STAT1 blocker – STAT1 signaling inhibitors, primary screen, cell-based, HTS, luciferase reporter; AID 920, 2007; inhibition, % at 5.5 µM; NIH 3T3 STAT1-luciferase reporter, IFN-gamma, luminescence; hit rate 0.35% among 200,000;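 active means inhibition above a set limit, the mean inhibition across all tested compounds plus 3 SD, cut at about 34% in these data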;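 further: 0% = IFN-gamma with DMSO and 100% = IFN-gamma with 300 µM nifuroxazide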
PPC-1+TRAIL kill – compounds killing PPC-1 cancer cells with TRAIL present, primary screen, TRAIL potentiator project, ATPLite luminescence, uHTS | PPC-1 cells + TRAIL, ATPLite viability luminescence | cell killing (% activity), % at 4 µM or 5 µM | hit rate 0.41% among 220,000 | AID 1443, 2008;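 active means cell killing above 50% in the first pass at 4 µM, then a duplicate retest at 5 µM averaging 50% or more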;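 further: plate controls were cells with TRAIL plus DMSO for no effect and medium-only wells lacking cells for full effect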
C8 TRAIL sens – viability loss with TRAIL in NB7+C8 cells, primary screen, TRAIL sensitizer project, cell-based, ATPlite luminescence; inhibition (viability loss, TRAIL sensitization), % at 10 µM; hit rate 1% among 360,000;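 active means compounds causing at least 50% loss of cell viability in the single-dose screen, relative to plate controls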
STAT3 inh – IL-6 driven STAT3 reporter inhibitors, primary screen, U3A cells, luciferase, luminescence, MLSCN library | IL-6 STAT3-luciferase reporter; host cell line lacks STAT1 | inhibition, % at 5.5 µM | hit rate 0.89% among 190,000 | AID 862, 2007;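 active means inhibition above the mean inhibition across all screened compounds plus 3 SD, cut at about 44% in these data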;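 further: 0% = DMSO only wells and 100% = 100 µM nifuroxazide control wells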
STAT3 activator – IL-6 driven STAT3 reporter potentiators, primary screen, U3A cells, luciferase, luminescence, MLSCN library; IL-6 STAT3-luciferase reporter; 100% = signal with IL-6 EC80 alone; activation (% of control), % at 5.6 µM; hit rate 0.91% among 190,000; AID 871, 2007;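 active means activation above the screen-wide mean of compound activation plus 3 SD, cut at about 130% in these data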;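 further: 0% = background luminescence of wells with medium and substrate only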
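Material: STAT3-luciferase reporter U3A cells; Probe or stimulus: IL-6 (33 ng/mL); Incubation: compound pre-incubation 1 h before IL-6, then 6 h stimulation at 37 °C; Technique: luminescence from STAT3-driven luciferase reporter; Evaluation: % activation versus median of IL-6-stimulated wells; Controls: IL-6-only high control.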
Numbers without * were called inactive; . = no result given.

SMILES	HSP90 inh	STAT1 blocker	PPC-1+TRAIL kill	C8 TRAIL sens	STAT3 inh	STAT3 activator
O=C1c2ccccc2CN1c1ccccc1	0	.	.	15	.	.
O=C(O)c1cc(-c2ccc3c(c2)OCCO3)n[nH]1	-3	-3	18	10	0	102
CC1(C)CC(=O)C(N=Nc2cccc(S(=O)(=O)N3CCOCC3)c2)=C(O)C1	8	.	-3	6	.	.
CCOC(=O)c1cnc2c(Cl)c(Cl)ccc2c1N1CCN(C)CC1	5	-4	8	59*	-1	106
CN(C)c1ccc(C(=O)c2ccc(N(C)C)c3ccccc23)cc1	1	-32	19	-15	-52	146*
O=C(Nc1ccc2c(c1)OCCO2)c1ccc(Br)cc1	8	.	.	52*	.	.
COc1ccc(OC)c2sc(N(CCN(C)C)C(=O)/C=C/c3cccs3)nc12	7	.	.	93*	.	.
N#C/C(=C\c1ccccc1)C(=O)N(c1ccccn1)C1CCCCC1	-3	7	59*	-13	-4	106
CN(C)c1ccc(-c2cc3ccccc3c(=O)o2)cc1	.	.	.	57*	.	.
CCN1CCN(CCCNC(=O)c2ccc(/C=C3/Oc4ccccc4N(Cc4cccc(C)c4)C3=O)cc2)CC1	-2	.	.	55*	.	.
CCCCOc1ncnc2c1[nH]c1ccc(OCC)cc12	0	-1	9	14	24	83
O=C1c2ccccc2CN2C(=O)c3ccccc3CN12	3	.	.	-27	.	.
CC(=O)Nc1nc(=O)c2ccccc2s1	3	4	2	-7	13	91
O=C1CN(CC(=O)Nc2cccc(Cl)c2Cl)c2ccccc2N1	1	6	12	-25	-58	149*
Cc1ccc(C2(C)NC(=O)N(CC(=O)N(C)CC(=O)Nc3cccc(F)c3)C2=O)cc1 (stereo not given)	.	.	.	-2	.	.
COc1ccc(C2NN=C(c3ccc(C)cc3)S2)cc1OC (stereo not given)	-5	-40	31	59*	10	94
Cc1ccccc1Oc1cc(-n2ncc(Cl)c(Cl)c2=O)ncn1	-4	-5	18	97*	-5	103
Cn1c(C(=O)N2CCc3ccccc3C2)cc2oc3ccccc3c21	-3	-17	5	2	5	100
COc1cccc(/C=C2\CCC(C3CCCC3)C2=O)c1OC (stereo not given)	-1	.	.	49*	.	.
CC1(C)C=C(c2ccc(C=O)s2)CC(C)(C)N1	-2	2	-11	6	3	102
Fc1cccc(/C=N/Nc2nccnc2Cl)c1	3	.	.	16	.	.
O=C1c2ccccc2-c2n[nH]c3cccc1c23	.	.	.	22	.	.
O=C(CSc1nc2ccccc2c(=O)n1-c1ccccc1)NCc1ccco1	-2	2	18	1	9	99
CCOC(=O)c1cc(NC(=O)OC)c(C)nc1C	-2	-1	-2	12	-1	105
CCOC(=O)c1sc(NC(=O)Nc2ccc(F)cc2)nc1C	0	-67	42	51*	-6	103
SMILES	HSP90 inh	STAT1 blocker	PPC-1+TRAIL kill	C8 TRAIL sens	STAT3 inh	STAT3 activator
NC(=O)c1ccc(NC(=O)Cc2cccs2)cc1	0	.	.	0	.	.
NC(=O)c1ccsc1NC(=O)c1coc2ccccc2c1=O	-1	-71	29	52*	19	91
Fc1ccccc1NC(=S)N/N=C/c1ccccc1Br	16*	-19	7	1	-10	108
COc1ccc(NC(=O)CN2CC(C)OC(C)C2)cc1Cl (stereo not given)	6	4	2	-9	-1	102
Cc1ccc2sc(N(CCCN(C)C)C(=O)c3ccc(S(=O)(=O)N4CCc5ccccc5C4)cc3)nc2c1C	.	.	.	76*	.	.
O=C(NCCN1CCOCC1)c1ccc(Cl)c(Cl)c1	0	.	.	-4	.	.
